Test results from ChEMBL document CHEMBL1145326, “Antimycobacterial agents. Novel diarylpyrrole derivatives of BM212 endowed with high activity toward Mycobacterium tuberculosis and low cytotoxicity” (2006).
≈ marks a conversion by molar mass, not a printed value.

Tests used:
Vero [1] = assay: Protection index, cytotoxicity against Vero cell line/antibacterial activity against Mycobacterium tuberculosis 103471; assay type: functional
Method in brief: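 Protection index is the ratio of Vero-cell MNTD₅₀ (cell counts after 5-day exposure) to the MIC against M. tuberculosis CIP 103471. The MIC came from 2-fold tube dilution, inoculum 10⁵–10⁶ CFU/mL, 37 °C.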

Vero [2] = assay: Cytotoxicity against Vero cell line; assay type: functional, Chlorocebus sabaeus
Method in brief: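 Vero cells were cultured for 24 h, then the medium was replaced with medium holding decreasing compound concentrations. After 5 days the cells were trypsinised and counted in a Neubauer chamber, in triplicate. MNTD₅₀ (µg/mL) is the concentration that decreased cell multiplication by less than 50% of control.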

[3] = system: Mycolicibacterium smegmatis; assay: Antibacterial activity against Mycobacterium smegmatis; assay type: functional
Method in brief: (§1)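 MIC by serial 2-fold tube dilution. Compound DMSO stocks were filter-sterilised (0.2 µm) and diluted in water. Tubes were inoculated with 10⁵–10⁶ CFU/mL of each mycobacterium and incubated at 37 °C for 3–21 days. Each run included a drug-free control tube. Values are in µg/mL.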

Mycobacterium marinum = assay: Antibacterial activity against Mycobacterium marinum; assay type: functional; method in brief: as §1
[4] = system: Mycobacterium tuberculosis; assay: Antibacterial activity against Mycobacterium tuberculosis 103471; assay type: functional; method in brief: as §1
Mycobacterium avium = assay: Antibacterial activity against Mycobacterium avium; assay type: functional; method in brief: as §1
[5] = system: Mycobacterium tuberculosis; assay: Antibacterial activity against intramacrophagic Mycobacterium tuberculosis; assay type: functional

Structure (SMILES)	PI (Vero [1])	Maximal non-toxic dose 50 (Vero [2]) [µg/mL]	MIC [3] [µg/mL]	MIC (Mycobacterium marinum) [µg/mL]	MIC [4] [µg/mL]	MIC (Mycobacterium avium) [µg/mL]	MCC [5] [µg/mL]
Cc1c(CN2CCN(C)CC2)cc(-c2ccc(F)cc2)n1-c1ccccc1Cl	2	8	> 16	> 16	4 (≈ 10.1 µM)	> 16	
Cc1ccc(-c2cc(CN3CCSCC3)c(C)n2-c2ccc(F)cc2)cc1	160	64	16 (≈ 42 µM)	8 (≈ 21 µM)	0.4 (≈ 1.05 µM)	8 (≈ 21 µM)	3
Cc1c(CN2CCSCC2)cc(-c2ccccc2Cl)n1-c1ccc(F)cc1	1	4	> 16	> 16	4 (≈ 9.98 µM)	16 (≈ 39.9 µM)	
Cc1c(CN2CCSCC2)cc(-c2ccc(F)cc2)n1-c1ccccc1Cl	4	8	> 16	> 16	2 (≈ 4.99 µM)	> 16	
Cc1cccc(-n2c(-c3ccc(F)cc3)cc(CN3CCSCC3)c2C)c1	2	8	> 16	> 16	4 (≈ 10.5 µM)	16 (≈ 42 µM)	
NNC(=O)c1ccncc1 [ISONIAZID]	128	32	64 (≈ 467 µM)	16 (≈ 117 µM)	0.25 (≈ 1.82 µM)	32 (≈ 233 µM)	
Cc1ccccc1-c1cc(CN2CCSCC2)c(C)n1-c1ccc(F)cc1	2	8	> 16	> 16	4 (≈ 10.5 µM)	8 (≈ 21 µM)	
Cc1c(CN2CCSCC2)cc(-c2ccc(F)cc2)n1-c1ccc(F)cc1F	8	16	> 16	16 (≈ 39.8 µM)	2 (≈ 4.97 µM)	16 (≈ 39.8 µM)	
Cc1ccc(-c2cc(CN3CCN(C)CC3)c(C)n2-c2ccc(F)cc2)cc1	2	8	8 (≈ 21.2 µM)	> 16	4 (≈ 10.6 µM)	4 (≈ 10.6 µM)	
Cc1c(CN2CCSCC2)cc(-c2ccccc2F)n1-c1ccc(F)cc1	32	16	> 16	> 16	0.5 (≈ 1.3 µM)	16 (≈ 41.6 µM)	
Cc1cccc(-c2cc(CN3CCN(C)CC3)c(C)n2-c2ccc(F)cc2)c1	0.5	8	> 16	> 16	16 (≈ 42.4 µM)	16 (≈ 42.4 µM)	
Cc1c(CN2CCN(C)CC2)cc(-c2ccccc2Cl)n1-c1ccc(F)cc1	0.25	2	> 16	> 16	8 (≈ 20.1 µM)	16 (≈ 40.2 µM)	
Cc1c(CN2CCN(C)CC2)cc(-c2ccc(Cl)cc2)n1-c1ccc(Cl)cc1	5.6	4	25 (≈ 60.3 µM)	100 (≈ 241 µM)	0.7 (≈ 1.69 µM)	0.4 (≈ 0.965 µM)	
Cc1cccc(-n2c(-c3ccc(F)cc3)cc(CN3CCN(C)CC3)c2C)c1	1	16	> 16	> 16	16 (≈ 42.4 µM)	> 16	
Cc1c(CN2CCN(C)CC2)cc(-c2ccc(F)cc2)n1-c1ccccc1F	1	8	0.3 (≈ 0.786 µM)	> 16	8 (≈ 21 µM)	16 (≈ 41.9 µM)	
Cc1ccccc1-n1c(-c2ccc(F)cc2)cc(CN2CCN(C)CC2)c1C		2	> 16	> 16	> 16	> 16	
